Activity calls are given as the source filed them. No cut-off for these calls is given here.
Assays:
[1] = tested on: Mus musculus; test: Effective dose of perorally administered, that gives protection against max electroshock in mice; assay type: functional; details: po
Summary of the method: (§1)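 Male mice of 18–28 g, with weights within ±2 g of the assay mean, in groups of ten. Vehicle controls were included. Corneal electrodes delivered 200 ms at 20 mA (mean weight ≤20 g) or 25 mA, the current giving maximal tonic extensor convulsion in untreated mice.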

[2] = Anticonvulsant potency ratio expressed as ratio ED50 of UK-12130 to that of compound during separate electroshock experiments; assay type: functional
[3] = tested on: Mus musculus; test: Effective dose of perorally administered compound that gives protection against max electroshock in mice; inactive; assay type: functional, organism-based
Summary of the method: as §1, with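 “ten. Compound was ball-milled in 0.1% (v/v) Tween-80 in saline and given by gavage at 2.5, 6.25 and 16 mg/kg, 2 h before shock.” for “ten.”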

[4] = Concentration producing 50% inhibition of carbonic anhydrase taken from mouse erythrocytes
Summary of the method: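 Colorimetric assay, modified from Philpot and Philpot, run in an ice bath with about 2 enzyme units. Inhibitor was preincubated with enzyme for 5 min before substrate was added. Activity was expressed as EU = (T0 − T)/T from the uncatalyzed and catalyzed reaction times in seconds. The 50% inhibitory concentration was read graphically.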

[5] = Dissociation constant in water; assay type: physicochemical
[6] = Dissociation constant in 30% aqueous methanol; assay type: physicochemical

| SMILES | ED50 [1] [mg/kg] | Ratio [2] | further results |
| --- | --- | --- | --- |
| NS(=O)(=O)c1ccc(Sc2cccc(Cl)c2)s1 | > 6 | < 1.2 |  |
| CC(C)C(=O)Nc1ccc(S(=O)(=O)c2ccc(S(N)(=O)=O)s2)cc1 | 4 | 2 |  |
| COc1ccc(Sc2ccc(S(N)(=O)=O)s2)cc1 | > 40 | < 0.2 |  |
| CC(=O)Nc1ccc(S(=O)(=O)c2sc(S(N)(=O)=O)cc2Cl)cc1 | 6 | 1.3 |  |
| Nc1ccc(S(=O)(=O)c2ccc(S(N)(=O)=O)s2)cc1 | 2 | 3.5 |  |
| NS(=O)(=O)c1ccc(S(=O)(=O)c2ccccc2)s1 | 2 | 3.5 |  |
| NS(=O)(=O)c1cc(Cl)c(Sc2ccccc2)s1 |  |  | ED50 [3]: inactive |
| NS(=O)(=O)c1ccc(Sc2ccc(Br)cc2)s1 | > 6 | < 1.2 |  |
| NS(=O)(=O)c1ccc(Sc2ccccc2)s1 | 19 | 0.3 |  |
| NC(=O)c1ccc(S(=O)(=O)c2ccc(S(N)(=O)=O)s2)cc1 | 4 | 2 |  |
| CC(=O)c1cccc(S(=O)(=O)c2ccc(S(N)(=O)=O)s2)c1 | 3 | 2.3 |  |
| NS(=O)(=O)c1ccc([S+]([O-])c2cccc(Cl)c2)s1 (centres undefined) | 4 | 1.75 |  |
| NS(=O)(=O)c1sc(S(=O)(=O)c2ccccc2)cc1Cl | 33 | 0.2 |  |
| COC1CCN(S(=O)(=O)c2ccc(S(N)(=O)=O)c(Cl)c2)CC1 |  |  | Concentration [4]: 190 nM |
| Cc1ccc([S+]([O-])c2ccc(S(N)(=O)=O)s2)cc1 (centres undefined) | > 6 | < 1.3 |  |
| Cc1ccccc1S(=O)(=O)c1ccc(S(N)(=O)=O)s1 | 6 | 1.2 |  |
| NS(=O)(=O)c1ccc(Sc2cccc(C(F)(F)F)c2)s1 | 6 | 1.3 |  |
| NS(=O)(=O)c1ccc([S+]([O-])c2ccc(Br)cc2)s1 (centres undefined) | 5 | 1.4 |  |
| CC(=O)Nc1ccc(Sc2sc(S(N)(=O)=O)cc2Cl)cc1 |  |  | ED50 [3]: inactive |
| NS(=O)(=O)c1cc(Cl)c(S(=O)(=O)c2ccccc2)s1 | 3 | 2.3 |  |
| NS(=O)(=O)c1ccc(Sc2ccc(F)cc2)s1 | 7 | 1 |  |

| SMILES | ED50 [1] [mg/kg] | Ratio [2] | further results |
| --- | --- | --- | --- |
| NS(=O)(=O)c1ccc(Sc2cccc(F)c2)s1 | > 6 | < 1.3 |  |
| NS(=O)(=O)c1ccc(S(=O)(=O)c2ccc(F)cc2)s1 | 2 | 4 | pKa [5]: 8.29; Concentration [4]: 9 nM |
| CC(=O)Nc1ccc(Sc2cc(Cl)c(S(N)(=O)=O)s2)cc1 | 5 | 1.4 |  |
| NS(=O)(=O)c1ccc(Sc2ccc(Cl)cc2)s1 | 3 | 2 | pKa [6]: 9.19; Concentration [4]: 3 nM |
| NS(=O)(=O)c1cc(Cl)c([S+]([O-])c2ccccc2)s1 (centres undefined) | > 6 | < 1.3 |  |
| NS(=O)(=O)c1ccc(S(=O)(=O)c2ccc(Br)cc2)s1 | 4 | 1.75 |  |
| NS(=O)(=O)c1cc(Br)c(S(=O)(=O)c2ccccc2)s1 | 3 | 2.3 | pKa [5]: 7.98; Concentration [4]: 4.2 nM |
| CC(=O)Nc1ccc(S(=O)(=O)c2cc(Cl)c(S(N)(=O)=O)s2)cc1 | > 6 | < 1.3 |  |
| NS(=O)(=O)c1ccc(S(=O)(=O)c2ccc(Cl)cc2)s1 | 3 | 2.3 |  |
| CC(=O)Nc1ccc([S+]([O-])c2ccc(S(N)(=O)=O)s2)cc1 (centres undefined) | 4 | 1.5 |  |
| Cc1ccc(S(=O)(=O)c2ccc(S(N)(=O)=O)s2)cc1 | 8 | 0.8 |  |
| Nc1ccc(Sc2ccc(S(N)(=O)=O)s2)cc1 | 7 | 1 |  |
| NS(=O)(=O)c1ccc(S(=O)(=O)c2ccc3ccccc3c2)s1 | 8 | 0.75 |  |
| NS(=O)(=O)c1ccc([S+]([O-])c2ccc(F)cc2)s1 (centres undefined) | 3 | 2 |  |
| NS(=O)(=O)c1ccc(S(=O)(=O)c2cccc(F)c2)s1 | 2 | 3.5 |  |
| NS(=O)(=O)c1ccc(Sc2ccc3ccccc3c2)s1 |  |  | ED50 [3]: inactive |
| CSc1ccc(Sc2ccc(S(N)(=O)=O)s2)cc1 | 4 | 1.75 |  |
| CS(=O)(=O)c1ccc(Sc2ccc(S(N)(=O)=O)s2)cc1 | 5 | 1.4 |  |
| CC(=O)Nc1nnc(S(N)(=O)=O)s1 [ACETAZOLAMIDE] | 36 |  | Concentration [4]: 20 nM |
| CC(=O)Nc1ccc(S(=O)(=O)c2ccc(S(N)(=O)=O)s2)cc1 | 2 | 4 |  |
| NS(=O)(=O)c1ccc(S(=O)(=O)c2ccccc2)cc1 | 10 | 0.9 | pKa [5]: 9.1; Concentration [4]: 64 nM |

| SMILES | ED50 [1] [mg/kg] | Ratio [2] | further results |
| --- | --- | --- | --- |
| Cc1cc(S(N)(=O)=O)sc1S(=O)(=O)c1ccccc1 | 3 | 2.7 |  |
| NS(=O)(=O)c1sc(Sc2ccccc2)cc1Cl |  |  | ED50 [3]: inactive |
| CC(C)(C)c1ccc(S(=O)(=O)c2ccc(S(N)(=O)=O)s2)cc1 |  |  | ED50 [3]: inactive |
| CC(C)C(=O)Nc1ccc(Sc2ccc(S(N)(=O)=O)s2)cc1 |  |  | ED50 [3]: inactive |
| NS(=O)(=O)c1cc(Br)c(Sc2ccccc2)s1 |  |  | ED50 [3]: inactive |
| Cc1ccccc1Sc1ccc(S(N)(=O)=O)s1 | > 16 | < 0.5 |  |
| NS(=O)(=O)c1ccc(S(=O)(=O)c2cccc(C(F)(F)F)c2)s1 | 5 | 1.6 |  |
| CN(C)S(=O)(=O)c1ccc(S(=O)(=O)c2ccc(S(N)(=O)=O)s2)cc1 |  |  | ED50 [3]: inactive |
| NS(=O)(=O)c1ccc([S+]([O-])c2cccc(F)c2)s1 (centres undefined) | 2.5 | 3.2 |  |
| COc1ccc(S(=O)(=O)c2ccc(S(N)(=O)=O)s2)cc1 | 6 | 1 |  |
| COc1ccc([S+]([O-])c2ccc(S(N)(=O)=O)s2)cc1 (centres undefined) | > 6 | < 1.3 |  |
| NS(=O)(=O)c1ccc(Sc2ccc(O)cc2)s1 |  |  | ED50 [3]: inactive |
| CS(=O)(=O)c1ccc([S+]([O-])c2ccc(S(N)(=O)=O)s2)cc1 (centres undefined) | > 16 | < 0.4 |  |
| Cc1ccc(Sc2ccc(S(N)(=O)=O)s2)cc1 | > 40 | < 0.2 |  |
| CC(=O)Nc1ccc(Sc2ccc(S(N)(=O)=O)s2)cc1 | 9 | 1.1 |  |
| NS(=O)(=O)c1ccc(S(=O)(=O)c2ccc(O)cc2)s1 |  |  | ED50 [3]: inactive |
| NS(=O)(=O)c1ccc([S+]([O-])c2ccc(Cl)cc2)s1 (centres undefined) | 2 | 3.5 | pKa [5]: 8.57; Concentration [4]: 26 nM |
| CC(C)(C)c1ccc(Sc2ccc(S(N)(=O)=O)s2)cc1 |  |  | ED50 [3]: inactive |
| CS(=O)(=O)c1ccc(S(=O)(=O)c2ccc(S(N)(=O)=O)s2)cc1 | 4 | 1.75 |  |
| CN(C)S(=O)(=O)c1ccc(Sc2ccc(S(N)(=O)=O)s2)cc1 | > 6 | < 1.3 |  |
| NS(=O)(=O)c1ccc([S+]([O-])c2ccccc2)s1 (centres undefined) | 2 | 3.5 |  |

— ChEMBL document CHEMBL1121682, “Cerebrovasodilatation through selective inhibition of the enzyme carbonic anhydrase. 3. 5-(Arylthio)-, 5-(arylsulfinyl)-, and 5-(arylsulfonyl)thiophene-2-sulfonamides” (J Med Chem, 1981)
